Assay results taken from paper PMC5651361 (Alzheimer's & Dementia : Translational Research & Clinical …, 2016).
Values joined by “and” are separate entries in the source; they are usually repeats but may differ in a detail not shown here. Equal entries are not always repeated. Where two headings read alike, the source gives them in different places. One block for each compound: values may come before it.

Legend:
tau = settings: 2-week treatment, ventral horn spinal motoneurons and hippocampal CA3 mossy fibers, tau × amyloid precursor protein mice; cited from earlier work
pSer9-GSK3β [1] = settings: cortex of CD1 mice; cited from earlier work
pSer9-GSK3β [2] = settings: Tg2576 (APP) AD-transgenic mice; cited from earlier work
[3] = Plasma and brain exposure after 5-month repeated oral; type: in vivo, mouse; settings: for Brain/plasma AUC(0–24 h) ratio / AUC(0–24 h) / Cmax/Cmin ratio / Cmin / Cmax: 5 months; for 0.002%/0.00067% AUC(0–24 h) ratio: 5 months in diet
Procedure, shortened: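 Male WT mice received the test compound in diet (0.00067% or 0.002%) for 5 months. Blood was taken from the mandibular vein of awake mice into lithium heparin and centrifuged at 1500–2000g for 10 min at 4°C; plasma was stored at −80°C. Pons/cerebellum was dissected. Samples spanned 24 h; analytes were acetonitrile-precipitated and measured by LC-MS/MS.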

THY-Tau22 mice = assay: Shape and spatial object recognition test; type: in vivo, mouse; settings: for recognition index, shape episodic memory: Fig. 2A; for recognition index, shape episodic memory / recognition index, spatial episodic memory: means ± SEM; for recognition index, spatial episodic memory: Fig. 2B
Procedure, shortened: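 Individually housed male THY-Tau22 and WT littermates (enriched environment, reverse light/dark cycle) received diet dosing from age 2 months for 4 or 6 months. Object recognition used a 59 × 59 × 30 cm PVC open field (black walls, white floor) with an overhead camera. Washout groups were tested for shape at 10 d and spatial memory at 17 d after cessation. Recognition index is reported as mean ± SEM.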

tau protein = type: in vivo, mouse; settings: for change in tau phosphorylation at Ser199/202-Thr205 (AT8 signal): 6 months in diet, not significant
Procedure, shortened: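 Cortex or hippocampus from THY-Tau22 mice given diet dosing for 6 months was homogenized in RIPA buffer (pH 7.5) with protease inhibitors, 1 μM okadaic acid and 100 mM NaF, then centrifuged at 16,000g for 10 min at 4°C. Protein (5 or 20 μg) was run on 4–12% Bis-Tris gels, transferred to PVDF and blocked in 5% milk. Primary antibodies were applied overnight at 4°C. Values are relative, n = 7–9/group.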

Ser9-GSK3β = assay: Western blot of Ser9-GSK3β in hippocampus; type: in vivo, mouse; settings: 2-week treatment, 0.002% and 0.02% in drinking water, THY-Tau22 mice
[4] = tested on: AT8 (pSer199/202-Thr205) tau; assay: AT8 immunostaining, quantitative image analysis; type: in vivo, mouse; settings: 6 months, cortex
Procedure, shortened: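 Male THY-Tau22 mice received the test compound in diet (0.0002%, 0.002% or 0.02%) for 6 months from age 2 months. Hemibrains were immersion-postfixed 7 days at 4°C in 4% formaldehyde, and 20 μm serial sagittal cryostat sections were cut. AT8 immunostaining was quantified by virtual-slide scanning image analysis as mean positive cell bodies count. Dunnett tests were run on log-transformed data, n = 9 mice/group.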

neurofibrillary tangles = assay: Neurofibrillary tangles, Gallyas silver staining; type: in vivo, mouse; settings: 6 months
MIP-1α = assay: Hippocampal mRNA expression, quantitative real-time RT-PCR; type: in vivo, mouse; settings: 6 months, hippocampus
GFAP = assay: as above; type: in vivo, mouse; settings: 6 months in diet, hippocampus, THY-Tau22
cystatin F = assay: as above; type: in vivo, mouse; settings: 6 months in diet, hippocampus, THY-Tau22
APPxPS1 transgenic mice = assay: Object recognition test in APPxPS1 transgenic mice; type: in vivo, mouse; settings: data not shown
rats = settings: object recognition test, acute treatment; cited from earlier work
mice = settings: object recognition test, acute treatment; cited from earlier work
[5] = tested on: histamine H3-receptor (H3R); settings: compared with ABT-239; cited from earlier work

SMILES: C[C@@H]1CCCN1CCc1cc2cc(-c3ccc(C#N)cc3)ccc2o1 [ABT-239]
- tau hyperphosphorylation (AT8 site) (tau): decreases tau hyperphosphorylation
- levels of pSer9-GSK3β (inactive form of GSK3β) (pSer9-GSK3β [1]): increased the levels
- reduction in hippocampal pSer9-GSK3β levels (pSer9-GSK3β [2]): reversed the reduction

- Brain/plasma AUC(0–24 h) ratio ([3]; 0.00067% in diet): 3.5
- AUC(0–24 h) ([3]; 0.00067% in diet, brain): 110 ng·h/g
- AUC(0–24 h) ([3]; 0.00067% in diet, plasma): 31 ng·h/mL
- Cmax/Cmin ratio ([3]; 0.00067% in diet, plasma): 1.4
- Cmin ([3]; 0.00067% in diet, plasma): 1.26 ng/mL and 4.83 nM
- Cmax/Cmin ratio ([3]; 0.00067% in diet, pons/cerebellum): 1.5
- Brain/plasma AUC(0–24 h) ratio ([3]; 0.002% in diet): 3.5
- AUC(0–24 h) ([3]; 0.002% in diet, brain): 390 ng·h/g
- AUC(0–24 h) ([3]; 0.002% in diet, plasma): 110 ng·h/mL
- Cmax ([3]; 0.002% in diet, plasma): 24.8 nM
- Cmax/Cmin ratio ([3]; 0.002% in diet, plasma): 2.7
- Cmin ([3]; 0.002% in diet, plasma): 2.44 ng/mL and 9.35 nM
- Cmax ([3]; 0.002% in diet, plasma, male WT mice): 6.48 ng/mL
- Cmax/Cmin ratio ([3]; 0.002% in diet, pons/cerebellum): 2.1
- 0.002%/0.00067% AUC(0–24 h) ratio ([3]; plasma): 3.5
- 0.002%/0.00067% AUC(0–24 h) ratio ([3]; pons/cerebellum): 3.5
SMILES: CN1CCCC1CCNS(=O)(=O)c1ccc2c(c1)CN(CC1CCCCC1)CC2 (centres unmarked) [SAR110894]
- deficit in shape episodic memory (THY-Tau22 mice; 0.00067% in diet, 4 months, THY-Tau22 mice, confirmatory study, Fig. 2C): no effect
- deficit in spatial episodic memory (THY-Tau22 mice; 0.00067% in diet, 4 months, THY-Tau22 mice, confirmatory study, Fig. 2D): reduced the deficit
- recognition index, shape episodic memory (THY-Tau22 mice; 0.002% in diet, THY-Tau22 mice, P = .0010): 64 ± 2%
- recognition index, spatial episodic memory (THY-Tau22 mice; 0.002% in diet, THY-Tau22 mice, P = .0153): 58 ± 3%
- procognitive effect on shape episodic memory after treatment washout (THY-Tau22 mice; 0.002% in diet, after 1 week of washout, Fig. 2C): still persisted
- procognitive effect on spatial episodic memory after treatment washout (THY-Tau22 mice; 0.002% in diet, after 2 weeks of washout, Fig. 2D): still persisted
- recognition index, shape episodic memory (THY-Tau22 mice; 0.02% in diet, THY-Tau22 mice, P = .0104): 61 ± 3%
- recognition index, spatial episodic memory (THY-Tau22 mice; 0.02% in diet, THY-Tau22 mice, P = .0002): 60 ± 2%
- cognitive deficits in THY-Tau22 mice (THY-Tau22 mice; administered during 4 or 6 months starting at the age of 2 months): prevented cognitive deficits
- change in tau phosphorylation at pSer214 (tau protein; 0.002% in diet, 6 months, cortex, P = .0052): −35%
- change in tau phosphorylation at pSer422 (tau protein; 0.002% in diet, 6 months, cortex, no effect, P = .3019): −20%
- change in tau phosphorylation at pThr181 (AT270 signal) (tau protein; 0.002% in diet, 6 months, cortex, no effect, P = .4830): −16%
- change in AD2 signal (tau protein; 0.002% in diet, 6 months, cortex, second independent Western blot evaluation, P = .0191, Fig. 4F): −37%
- change in AD2 signal (tau protein; 0.002% in diet, 6 months, cortex, trend, P = .2766, Fig. 4B): −57%
- change in total tau (Tau5 signal) (tau protein; 0.002% in diet, 6 months, cortex, unchanged, P = .0950): −17%
- change in tau phosphorylation at residues 396/404 (AD2 signal) (tau protein; 0.002% in diet, 6 months, hippocampus, THY-Tau22, P = .0291): −37%
- tau hyperphosphorylation (AD2 or AT8) (tau protein; 2-week treatment, 0.002% and 0.02% in drinking water, hippocampus, 5- to 6-month-old THY-Tau22 mice): no effect
- change in tau phosphorylation at Ser199/202-Thr205 (AT8 signal) (tau protein; cortex, P = .8054, Fig. 4E): −29%
- change in tau phosphorylation at Ser199/202-Thr205 (AT8 signal) (tau protein; hippocampus, P = .5560, Fig. 4D): −22%
- tau hyperphosphorylation (AD2 or AT8 epitopes) (tau protein; acute administration 3 and 10 mg/kg orally, cingulate cortex, 3-month-old THY-Tau22 mice, data not shown): no effect
- level of Ser9-GSK3β (inactive form of GSK3β) (Ser9-GSK3β): no effect
- decrease in number of AT8-positive neuronal cell bodies ([4]; 0.002% in diet, THY-Tau22, P = .0010): 47%
- intensity of AT8 immunostaining within neuronal cell bodies and fibers ([4]; 0.002% in diet, data not shown): marked decrease
- decrease in number of AT8-positive neuronal cell bodies ([4]; 0.02% in diet, THY-Tau22, P = .0250): 32%
- change in number of NFTs (neurofibrillary tangles; 0.002% in diet, cortex, P = .0001): −48%
- change in number of NFTs (neurofibrillary tangles; 0.002% in diet, hippocampus, P < .0001): −25%
- change in number of NFTs (neurofibrillary tangles; 0.02% in diet, amygdala, P = .0065): −31%
- change in number of NFTs (neurofibrillary tangles; 0.02% in diet, cortex, P = .0019): −41%
- change in number of NFTs (neurofibrillary tangles; 0.02% in diet, hippocampus, P = .0006): −22%
- change in expression of MIP-1α (MIP-1α; 0.0002% in diet, THY-Tau22, P = .0087): −35%
- change in expression of MIP-1α (MIP-1α; 0.002% in diet, THY-Tau22, P = .0184): −36%
- expression of GFAP (GFAP): no effect
- expression of cystatin F (cystatin F): no effect
- memory deficits in APPxPS1 transgenic mice (APPxPS1 transgenic mice): decreased memory deficits
- scopolamine-induced memory deficits (rats): prevented the occurrence
- memory deficits induced by infusion of Aβ(25–35) (mice): decreased the memory deficits
- affinity and selectivity for H3R [5]: higher affinity and selectivity than ABT-239
